# ChEMBL document CHEMBL1144398, “Structure-based design, parallel synthesis, structure-activity relationship, and molecular modeling studies of thiocarbamates, new potent non-nucleoside HIV-1 reverse transcriptase inhibitor isosteres of phenethylthiazolylthiourea derivatives” (J Med Chem, 2005)
# Legend:
# MT4 [1] = experiment: Ratio of CC50 to that of EC50 determined in MT-4 cells; format: functional
# In short: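 Selectivity index, calculated as CC50/EC50. CC50 came from MTT viability of mock-infected MT-4 cells and EC50 from MTT-read protection of HIV-1-infected MT-4 cells from cytopathogenicity, with both run in parallel. Values are means of three experiments.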
# MT4 [2] = experiment: Effective concentration require to protect MT-4 cells from human immunodeficiency virus type 1 induced cytopathogenicity was determined by MTT method; format: functional, cell-based
# In short: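 MT-4 cells infected with HIV-1, with test compounds added. Protection from virus-induced cytopathogenicity was read by MTT. EC50 is the concentration giving 50% protection. Values are means of three separate experiments, with variation among triplicates under 10%. Trovirdine served as the reference.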
# MT4 [3] = experiment: Cytotoxic concentration required to reduce the viability of mock infected MT-4 cells determined by MTT method; format: functional; settings: Homo sapiens
# In short: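 Viability of mock-infected MT-4 cells, assayed in parallel with the antiviral test, read by MTT. CC50 is the concentration that lowers viability by 50%. Values are means of three separate experiments, with variation among triplicates under 10%. The highest concentration tested was 100 µM.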
SMILES,SI (MT4 [1]),EC50 (MT4 [2]),CC50 (MT4 [3])
O=C1c2ccccc2C(=O)N1CCOC(=S)Nc1ccccc1Cl,>5.9,17 µM,> 100 µM
COc1ccc(NC(=S)OCCN2C(=O)c3ccccc3C2=O)cc1,>3333,0.03 µM,> 100 µM
CC(=O)c1ccc(NC(=S)OCCN2C(=O)c3ccccc3C2=O)cc1,>714,0.14 µM,> 100 µM
N#Cc1ccc(/N=C(/S)OCCNC(=O)c2ccccc2C(=O)O)cc1,>1000,0.1 µM,> 100 µM
CSc1cccc(NC(=S)OCCNC(=O)c2ccccc2C(=O)O)c1,>9.1,11 µM,> 100 µM
O=C(O)c1ccccc1C(=O)NCCO/C(S)=N\c1ccc(OCc2ccccc2)cc1,>200,0.5 µM,> 100 µM
CSc1cccc(NC(=S)OCCN2C(=O)c3ccccc3C2=O)c1,>14.3,7 µM,> 100 µM
COc1cccc(NC(=S)OCCN2C(=O)c3ccccc3C2=O)c1,>25,4 µM,> 100 µM
CCOc1ccc(NC(=S)OCCNC(=O)c2ccccc2C(=O)O)cc1,50,2 µM,> 100 µM
O=C1c2ccccc2C(=O)N1CCCOC(=S)Nc1ccccc1,–,> 100 µM,> 100 µM
COC(=O)c1cccc(NC(=S)OCCN2C(=O)c3ccccc3C2=O)c1,>4.8,21 µM,> 100 µM
O=C1c2ccccc2C(=O)N1CCOC(=S)Nc1cccc2ccccc12,>15.4,6.5 µM,> 100 µM
Cc1ccc(NC(=S)OCCNC(=O)c2ccccc2C(=O)O)cc1,>250,0.4 µM,> 100 µM
CCN(CC)c1ccc(NC(=S)OCCN2C(=O)c3ccccc3C2=O)cc1,>71,1.4 µM,> 100 µM
O=C(O)c1ccccc1C(=O)NCCO/C(S)=N\c1cccc(Cl)c1,>33.3,3 µM,> 100 µM
CCc1ccc(NC(=S)OCCNC(=O)c2ccccc2C(=O)O)cc1,>333,0.3 µM,> 100 µM
O=C1c2ccccc2C(=O)N1CCOC(=S)Nc1cccc(C(F)(F)F)c1,>7.7,13 µM,> 100 µM
CN(C)c1ccc(NC(=S)OCCN2C(=O)c3ccccc3C2=O)cc1,>167,0.6 µM,> 100 µM
O=C(O)c1ccccc1C(=O)NCCO/C(S)=N\c1ccc(Cl)cc1,>1000,0.1 µM,> 100 µM
Cc1ccccc1/N=C(/S)OCCNC(=O)c1ccccc1C(=O)O,>3.7,27 µM,> 100 µM
CC(C)c1ccc(NC(=S)OCCNC(=O)c2ccccc2C(=O)O)cc1,>27,3.7 µM,> 100 µM
Cc1cccc(NC(=S)OCCN2C(=O)c3ccccc3C2=O)c1,>66.7,1.5 µM,> 100 µM
O=C1c2ccccc2C(=O)N1COC(=S)Nc1ccc([N+](=O)[O-])cc1,–,> 23 µM,23 µM
O=C(O)c1ccccc1C(=O)NCCO/C(S)=N\c1ccccc1,>33.3,3 µM,> 100 µM
O=C(O)c1ccccc1C(=O)NCCO/C(S)=N\c1ccc(Br)cc1,>1000,0.1 µM,> 100 µM
O=C(O)c1ccccc1C(=O)NCCO/C(S)=N\c1ccc(F)cc1,>400,0.25 µM,> 100 µM
O=C1C2C3C=CC(C3)C2C(=O)N1CCOC(=S)Nc1ccc([N+](=O)[O-])cc1 (stereo not given),–,> 100 µM,> 100 µM
COC(=O)c1ccccc1/N=C(/S)OCCN1C(=O)c2ccccc2C1=O,–,> 45 µM,45 µM

SMILES,SI (MT4 [1]),EC50 (MT4 [2]),CC50 (MT4 [3])
O=C(O)c1ccccc1C(=O)NCCO/C(S)=N\c1ccccc1F,>200,0.5 µM,> 100 µM
Cc1cccc(NC(=S)OCCNC(=O)c2ccccc2C(=O)O)c1,>20,5 µM,> 100 µM
O=C(O)c1ccccc1C(=O)NCCO/C(S)=N\c1ccc([N+](=O)[O-])cc1,>333,0.3 µM,> 100 µM
COc1ccccc1/N=C(/S)OCCNC(=O)c1ccccc1C(=O)O,>1.5,65 µM,> 100 µM
O=C1c2ccccc2C(=O)N1CCOC(=S)NC1CCCCC1,>333,0.3 µM,> 100 µM
COc1cccc(NC(=S)OCCNC(=O)c2ccccc2C(=O)O)c1,>38.5,2.6 µM,> 100 µM
CCOC(=O)c1ccc(NC(=S)OCCN2C(=O)c3ccccc3C2=O)cc1,>4.3,23 µM,> 100 µM
O=C1c2ccccc2C(=O)N1CCOC(=S)Oc1ccc(Cl)cc1,–,> 100 µM,> 100 µM
CC(C)c1ccc(NC(=S)OCCN2C(=O)c3ccccc3C2=O)cc1,2350,0.04 µM,94 µM
O=C(O)c1ccccc1C(=O)NCCO/C(S)=N\c1ccccc1[N+](=O)[O-],–,> 100 µM,> 100 µM
Cc1ccccc1/N=C(/S)OCCN1C(=O)c2ccccc2C1=O,>27,3.7 µM,> 100 µM
COc1ccccc1/N=C(/S)OCCN1C(=O)c2ccccc2C1=O,>17.9,5.6 µM,> 100 µM
O=C1c2ccccc2C(=O)N1CCOC(=S)Nc1ccccc1Br,>7.1,14 µM,> 100 µM
O=C1c2ccccc2C(=O)N1CCO/C(S)=N\c1ccccc1F,>33,3 µM,> 100 µM
Cc1ccc(OC(=S)OCCN2C(=O)c3ccccc3C2=O)cc1,–,> 100 µM,> 100 µM
O=C1c2ccccc2C(=O)N1CCOC(=S)Nc1cccc(Cl)c1,>50,2 µM,> 100 µM
CCOc1ccc(NC(=S)OCCN2C(=O)c3ccccc3C2=O)cc1,>14.3,7 µM,> 100 µM
O=C1c2ccccc2C(=O)N1CCO/C(S)=N\c1ccccc1C(F)(F)F,>1.5,65 µM,> 100 µM
O=C1c2ccccc2C(=O)N1CCO/C(S)=N\c1ccccc1[N+](=O)[O-],–,> 100 µM,> 100 µM
O=C1c2ccccc2C(=O)N1CCOC(=S)Nc1cccc([N+](=O)[O-])c1,>167,0.6 µM,> 100 µM
O=C1c2ccccc2C(=O)N1CCOC(=S)Nc1ccc(C(F)(F)F)cc1,>2500,0.04 µM,> 100 µM
CC(C)c1ccccc1/N=C(/S)OCCN1C(=O)c2ccccc2C1=O,>2.3,43 µM,> 100 µM
CC(=O)c1cccc(NC(=S)OCCN2C(=O)c3ccccc3C2=O)c1,>23,4.3 µM,> 100 µM
COC(=O)c1ccccc1/N=C(/S)OCCNC(=O)c1ccccc1C(=O)O,–,> 100 µM,> 100 µM
COC(=O)c1cccc(NC(=S)OCCNC(=O)c2ccccc2C(=O)O)c1,–,> 100 µM,> 100 µM
CCc1ccc(NC(=S)OCCN2C(=O)c3ccccc3C2=O)cc1,>1250,0.08 µM,> 100 µM
COc1ccc(NC(=S)OCCNC(=O)c2ccccc2C(=O)O)cc1,>500,0.2 µM,> 100 µM
